Legend:
LDL-C [1] = conditions: volunteers with hypercholesterolemia, n=8 per group, ezetimibe 10 mg; cited from earlier work
[2] = Tolerability: adverse events in healthy male volunteers; type: in vivo, human; conditions: multiple oral doses over 10 days, healthy male subjects
Procedure, shortened: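 Healthy Korean men took the single or combined drugs once daily for 10 days in a 3-period crossover. Monitoring ran throughout and covered vital signs, 12-lead ECG, hematology, blood chemistry, urinalysis and physical examinations. AEs were recorded by symptom, duration, intensity, drug relationship, outcome and seriousness. Counts are subjects (events); frequencies were compared by Fisher's exact test.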

[3] = Steady-state plasma pharmacokinetics of free and total ezetimibe; type: in vivo, human
Procedure, shortened: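 Ezetimibe 10 mg was given orally once daily for 10 days, alone or with rosuvastatin 20 mg, fasted, in a crossover. EDTA plasma was sampled 0–72 h after the day-10 dose. LC-MS/MS (ezetimibe-d4 internal standard) measured free and total (free plus glucuronide) ezetimibe; LLOQ was 0.2 and 0.5 ng/mL. Analysis was non-compartmental on actual times, with t1/2 as ln(2)/λz. Log-transformed Cmax,ss and AUCτ,ss were compared by ANOVA as geometric mean ratios with 90% CI.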

plasma cholesterol = conditions: in humans; cited from earlier work
[4] = single-dose 20 mg ezetimibe; cited from earlier work
LDL-C [5] = conditions: ezetimibe administered with atorvastatin; cited from earlier work
[6] = healthy subjects, 7 day-dosing, coadministration with rosuvastatin; cited from earlier work
cholesterol absorption = conditions: rat model; cited from earlier work

Row | Structure (SMILES) | subjects achieving a 35%–50% reduction of LDL-C (LDL-C [1]) | tolerability [2] | amount of free ezetimibe in the body ([3]; relative to conjugate/total ezetimibe) | 90% CI of geometric mean ratio for Cmax,ss of free ezetimibe ([3]; single versus combination treatment, exception to 0.80–1.25) | reduction of plasma cholesterol (plasma cholesterol) | AEs and physical examinations [4] | Cmax,ss of free ezetimibe [4] | additional reductions in LDL-C levels (LDL-C [5]) | 90% CI of AUCmax,ss ratio of free ezetimibe on coadministration [6] | 90% CI of Cmax,ss ratio of free ezetimibe on coadministration [6] | cholesterol absorption inhibiting activity (relative potency) (cholesterol absorption)
1 | O=C1[C@H](CC[C@H](O)c2ccc(F)cc2)[C@@H](c2ccc(O)cc2)N1c1ccc(F)cc1 [Ezetimibe] | 1 of 8 | well tolerated | < 8% | 1.038–1.346 | 15%–20% | no AEs or clinically significant changes | 5.2 ng/mL | 12%–19% | 1.094–1.341 | 0.994–1.285 | –
2 | CC(C)c1nc(N(C)S(C)(=O)=O)nc(-c2ccc(F)cc2)c1/C=C/[C@@H](O)C[C@@H](O)CC(=O)O [Rosuvastatin] | – | well tolerated | – | – | – | – | – | – | – | – | –
3 | O=C(O)[C@H]1O[C@@H](Oc2ccc([C@@H]3[C@@H](CC[C@H](O)c4ccc(F)cc4)C(=O)N3c3ccc(F)cc3)cc2)[C@H](O)[C@@H](O)[C@@H]1O [ezetimibe glucuronide] | – | – | – | – | – | – | – | – | – | – | more potent than ezetimibe

Source: publication PMC5903480 (Drug Design, Development and Therapy, 2018)
